Assay results reported in article PMC11865470 (Communications Biology, 2025).

What was measured:
NaV1.4 = NaV1.4 (Homo sapiens, UniProt P35499); experiment: whole-cell patch-clamp, off-target channel, 10 μM compound; type: cell-based; settings: for sensitivity of channel to compound: vs 0.1% DMSO
Summary of the method: (§1)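 NaV channels, transiently transfected HEK293T cells, whole-cell, 16–24 h after seeding. Pipette (mM): 140 CsF, 1 EGTA, 10 NaCl, 10 HEPES, pH 7.4. Bath (mM): 140 NaCl, 5 KCl, 2 CaCl2, 1 MgCl2, 10 glucose, 10 HEPES, pH 7.4. Bath with 0.1% DMSO applied before 10 μM test compound. Inhibition ratios compared by unpaired t-test, n = 5.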

PAC = PAC (Homo sapiens, UniProt Q9H813); experiment: whole-cell patch-clamp, off-target channel, 10 μM compound; type: cell-based; settings: vs 0.1% DMSO
Chain of PAC (Q9H813 whole entry): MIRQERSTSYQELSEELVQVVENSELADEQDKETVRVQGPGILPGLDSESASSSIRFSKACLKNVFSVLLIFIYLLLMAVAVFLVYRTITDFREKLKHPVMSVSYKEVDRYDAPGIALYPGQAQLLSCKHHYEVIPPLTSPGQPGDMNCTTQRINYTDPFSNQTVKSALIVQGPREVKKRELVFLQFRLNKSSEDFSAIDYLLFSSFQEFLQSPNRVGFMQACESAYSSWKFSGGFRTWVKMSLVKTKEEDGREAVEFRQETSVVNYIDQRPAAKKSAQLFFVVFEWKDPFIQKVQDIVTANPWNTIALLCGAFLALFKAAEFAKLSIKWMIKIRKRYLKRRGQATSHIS
Summary of the method: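 PAC in transfected HEK293T cells, whole-cell. Pipette (mM): 135 CsCl, 1 MgCl2, 2 CaCl2, 10 HEPES, 5 EGTA, 4 Mg-ATP, pH 7.2. NaCl-based bath buffered with 10 mM HEPES (pH 7.3) or 5 mM Na3-citrate (pH 5.5). 0.1% DMSO bath applied before 10 μM test compound. Inhibition ratios compared by unpaired t-test, n = 5.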

CaV2.2 = CaV2.2 (Rattus norvegicus, UniProt Q02294); experiment: whole-cell patch-clamp, off-target channel, 10 μM compound; type: cell-based; settings: for sensitivity of channel to compound: vs 0.1% DMSO
Summary of the method: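 CaV channels in transfected HEK293T cells, whole-cell. Pipette (mM): 120 CsMeSO3, 2 Mg-ATP, 11 EGTA, 10 HEPES, pH 7.4. Bath (mM): 138 NaCl, 5.6 KCl, 2.6 CaCl2, 20 TEA-Cl, 5 glucose, 5 HEPES, pH 7.4. 0.1% DMSO bath applied before 10 μM test compound. Inhibition ratios compared by unpaired t-test, n = 5.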

KV7.1 = experiment: whole-cell patch-clamp, off-target channel, 10 μM compound; type: cell-based, Homo sapiens; settings: for sensitivity of channel to compound: vs 0.1% DMSO
Summary of the method: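 KV channels in transiently transfected HEK293T cells, whole-cell. Pipette (mM): 140 KCl, 2.5 MgCl2, 11 EGTA, 10 HEPES, pH 7.4. Bath (mM): 145 NaCl, 2.8 KCl, 2 CaCl2, 1 MgCl2, 10 glucose, 10 HEPES, pH 7.4. 0.1% DMSO bath applied, then 10 μM test compound. DMSO vs compound inhibition ratio compared by unpaired t-test, n = 5.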

ASIC3 = biological target: T1, ASIC3 (Rattus norvegicus, UniProt O35240); experiment: whole-cell patch-clamp, off-target channel, 10 μM compound; type: cell-based; settings: vs 0.1% DMSO
T1 sequence (O35240 1-533): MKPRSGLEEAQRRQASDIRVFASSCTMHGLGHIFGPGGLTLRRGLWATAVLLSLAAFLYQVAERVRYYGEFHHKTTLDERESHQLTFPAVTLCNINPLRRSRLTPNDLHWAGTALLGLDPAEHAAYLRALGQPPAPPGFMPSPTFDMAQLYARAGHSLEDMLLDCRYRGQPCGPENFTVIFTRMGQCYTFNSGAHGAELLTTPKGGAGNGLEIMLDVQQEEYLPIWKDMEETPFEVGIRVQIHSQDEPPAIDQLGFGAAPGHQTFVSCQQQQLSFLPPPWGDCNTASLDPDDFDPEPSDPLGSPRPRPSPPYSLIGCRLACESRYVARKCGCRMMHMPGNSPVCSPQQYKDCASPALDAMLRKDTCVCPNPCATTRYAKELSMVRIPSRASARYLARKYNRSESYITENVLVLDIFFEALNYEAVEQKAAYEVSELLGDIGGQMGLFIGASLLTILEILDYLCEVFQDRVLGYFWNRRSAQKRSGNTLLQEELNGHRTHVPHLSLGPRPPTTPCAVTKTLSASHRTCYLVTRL
Summary of the method: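 ASIC channels in transfected HEK293T cells, whole-cell. Pipette (mM): 140 CsF, 11 EGTA, 1 CaCl2, 2 TEA-Cl, 4 MgCl2, 10 HEPES, pH 7.3. NaCl-based bath with 20 mM HEPES (pH 7.4) or 20 mM MES (pH 5.5). 0.1% DMSO bath applied before 10 μM test compound. Inhibition ratios compared by unpaired t-test, n = 5.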

mouse Otop3 (mOtop3) = biological target: T2, mouse Otop3 (mOtop3) (Mus musculus, UniProt Q80UF9); experiment: whole-cell patch-clamp, pH 5.5-evoked currents; type: cell-based; settings: 10 μM
T2 sequence (Q80UF9 1-577): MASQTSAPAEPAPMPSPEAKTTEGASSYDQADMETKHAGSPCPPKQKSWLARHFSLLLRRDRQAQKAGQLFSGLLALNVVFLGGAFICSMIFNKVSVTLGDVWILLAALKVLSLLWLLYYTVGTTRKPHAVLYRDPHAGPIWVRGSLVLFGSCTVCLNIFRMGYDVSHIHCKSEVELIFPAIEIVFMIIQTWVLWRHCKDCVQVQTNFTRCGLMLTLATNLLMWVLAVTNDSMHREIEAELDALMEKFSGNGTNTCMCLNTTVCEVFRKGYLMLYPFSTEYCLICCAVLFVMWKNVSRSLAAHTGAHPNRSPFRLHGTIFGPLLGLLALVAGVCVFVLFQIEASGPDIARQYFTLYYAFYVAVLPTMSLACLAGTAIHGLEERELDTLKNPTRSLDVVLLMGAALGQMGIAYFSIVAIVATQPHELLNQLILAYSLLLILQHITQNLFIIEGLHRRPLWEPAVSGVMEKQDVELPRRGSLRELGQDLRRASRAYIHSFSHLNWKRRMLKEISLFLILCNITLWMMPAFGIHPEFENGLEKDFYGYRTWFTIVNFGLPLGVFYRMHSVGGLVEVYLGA
Summary of the method: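 Channel plasmid (2.5 μg) was co-transfected with EGFP plasmid (0.5 μg) using Lipofectamine 2000 into PAC-knockout HEK293T cells. Whole-cell recording 16–24 h after seeding, with Cs-aspartate pipette solution (pH 7.3). Currents evoked by pH 5.5 bath (160 mM NMDG-Cl, 2 mM CaCl2, 10 mM MES); test compound 10 μM.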

NaV1.2 = NaV1.2 (Rattus norvegicus, UniProt P04775); experiment: whole-cell patch-clamp, off-target channel, 10 μM compound; type: cell-based; settings: vs 0.1% DMSO
Chain of NaV1.2 (P04775 whole entry): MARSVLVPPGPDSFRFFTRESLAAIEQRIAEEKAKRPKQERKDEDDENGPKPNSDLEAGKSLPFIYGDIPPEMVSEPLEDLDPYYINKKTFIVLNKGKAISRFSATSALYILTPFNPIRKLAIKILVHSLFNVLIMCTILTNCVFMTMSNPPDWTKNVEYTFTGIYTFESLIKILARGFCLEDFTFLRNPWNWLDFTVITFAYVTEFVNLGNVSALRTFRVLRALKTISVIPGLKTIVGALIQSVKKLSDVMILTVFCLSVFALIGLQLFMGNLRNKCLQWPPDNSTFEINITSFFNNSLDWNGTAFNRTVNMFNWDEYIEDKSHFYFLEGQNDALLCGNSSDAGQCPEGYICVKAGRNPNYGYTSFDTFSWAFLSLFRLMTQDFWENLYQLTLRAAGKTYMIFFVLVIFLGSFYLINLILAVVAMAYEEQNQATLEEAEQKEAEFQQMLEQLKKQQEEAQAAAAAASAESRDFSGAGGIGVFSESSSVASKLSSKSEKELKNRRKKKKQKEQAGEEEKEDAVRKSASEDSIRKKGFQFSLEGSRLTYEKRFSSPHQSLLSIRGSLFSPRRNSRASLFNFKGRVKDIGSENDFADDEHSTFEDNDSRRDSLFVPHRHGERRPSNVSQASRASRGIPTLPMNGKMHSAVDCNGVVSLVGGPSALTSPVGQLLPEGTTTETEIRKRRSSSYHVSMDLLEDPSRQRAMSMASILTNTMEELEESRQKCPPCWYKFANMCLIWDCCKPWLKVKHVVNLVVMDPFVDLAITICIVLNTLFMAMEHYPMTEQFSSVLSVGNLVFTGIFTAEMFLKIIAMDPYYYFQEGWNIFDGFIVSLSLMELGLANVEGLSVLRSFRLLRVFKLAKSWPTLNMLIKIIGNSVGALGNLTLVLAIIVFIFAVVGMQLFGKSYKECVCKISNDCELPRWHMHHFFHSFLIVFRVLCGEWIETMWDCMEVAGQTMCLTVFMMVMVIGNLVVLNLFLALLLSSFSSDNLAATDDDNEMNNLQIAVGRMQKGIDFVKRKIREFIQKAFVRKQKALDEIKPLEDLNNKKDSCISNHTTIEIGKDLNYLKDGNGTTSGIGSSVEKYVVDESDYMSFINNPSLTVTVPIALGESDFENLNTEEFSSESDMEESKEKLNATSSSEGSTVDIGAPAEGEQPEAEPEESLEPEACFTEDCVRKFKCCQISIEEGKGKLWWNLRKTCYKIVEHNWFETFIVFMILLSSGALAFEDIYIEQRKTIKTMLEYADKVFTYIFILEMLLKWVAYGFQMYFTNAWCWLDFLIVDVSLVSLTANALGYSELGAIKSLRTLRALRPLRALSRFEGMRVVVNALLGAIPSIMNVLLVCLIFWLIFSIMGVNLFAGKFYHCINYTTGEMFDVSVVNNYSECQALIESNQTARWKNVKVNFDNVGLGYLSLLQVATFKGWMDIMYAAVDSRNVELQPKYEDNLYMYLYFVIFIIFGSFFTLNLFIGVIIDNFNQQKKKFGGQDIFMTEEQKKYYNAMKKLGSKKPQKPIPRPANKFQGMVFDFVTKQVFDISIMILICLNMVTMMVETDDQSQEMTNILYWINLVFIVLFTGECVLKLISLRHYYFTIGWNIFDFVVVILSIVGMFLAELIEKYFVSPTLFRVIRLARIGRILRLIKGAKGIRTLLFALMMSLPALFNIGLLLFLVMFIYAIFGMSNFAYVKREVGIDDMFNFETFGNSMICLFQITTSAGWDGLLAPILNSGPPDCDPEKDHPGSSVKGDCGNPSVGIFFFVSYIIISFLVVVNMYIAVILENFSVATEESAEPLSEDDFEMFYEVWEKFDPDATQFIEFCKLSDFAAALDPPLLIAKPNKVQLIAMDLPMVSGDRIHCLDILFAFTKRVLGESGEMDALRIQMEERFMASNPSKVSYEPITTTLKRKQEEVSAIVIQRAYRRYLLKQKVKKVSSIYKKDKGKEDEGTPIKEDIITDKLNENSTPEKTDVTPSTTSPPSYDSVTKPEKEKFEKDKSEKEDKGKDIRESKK
Summary of the method: as §1

Chain of NaV1.4 (P35499 whole entry): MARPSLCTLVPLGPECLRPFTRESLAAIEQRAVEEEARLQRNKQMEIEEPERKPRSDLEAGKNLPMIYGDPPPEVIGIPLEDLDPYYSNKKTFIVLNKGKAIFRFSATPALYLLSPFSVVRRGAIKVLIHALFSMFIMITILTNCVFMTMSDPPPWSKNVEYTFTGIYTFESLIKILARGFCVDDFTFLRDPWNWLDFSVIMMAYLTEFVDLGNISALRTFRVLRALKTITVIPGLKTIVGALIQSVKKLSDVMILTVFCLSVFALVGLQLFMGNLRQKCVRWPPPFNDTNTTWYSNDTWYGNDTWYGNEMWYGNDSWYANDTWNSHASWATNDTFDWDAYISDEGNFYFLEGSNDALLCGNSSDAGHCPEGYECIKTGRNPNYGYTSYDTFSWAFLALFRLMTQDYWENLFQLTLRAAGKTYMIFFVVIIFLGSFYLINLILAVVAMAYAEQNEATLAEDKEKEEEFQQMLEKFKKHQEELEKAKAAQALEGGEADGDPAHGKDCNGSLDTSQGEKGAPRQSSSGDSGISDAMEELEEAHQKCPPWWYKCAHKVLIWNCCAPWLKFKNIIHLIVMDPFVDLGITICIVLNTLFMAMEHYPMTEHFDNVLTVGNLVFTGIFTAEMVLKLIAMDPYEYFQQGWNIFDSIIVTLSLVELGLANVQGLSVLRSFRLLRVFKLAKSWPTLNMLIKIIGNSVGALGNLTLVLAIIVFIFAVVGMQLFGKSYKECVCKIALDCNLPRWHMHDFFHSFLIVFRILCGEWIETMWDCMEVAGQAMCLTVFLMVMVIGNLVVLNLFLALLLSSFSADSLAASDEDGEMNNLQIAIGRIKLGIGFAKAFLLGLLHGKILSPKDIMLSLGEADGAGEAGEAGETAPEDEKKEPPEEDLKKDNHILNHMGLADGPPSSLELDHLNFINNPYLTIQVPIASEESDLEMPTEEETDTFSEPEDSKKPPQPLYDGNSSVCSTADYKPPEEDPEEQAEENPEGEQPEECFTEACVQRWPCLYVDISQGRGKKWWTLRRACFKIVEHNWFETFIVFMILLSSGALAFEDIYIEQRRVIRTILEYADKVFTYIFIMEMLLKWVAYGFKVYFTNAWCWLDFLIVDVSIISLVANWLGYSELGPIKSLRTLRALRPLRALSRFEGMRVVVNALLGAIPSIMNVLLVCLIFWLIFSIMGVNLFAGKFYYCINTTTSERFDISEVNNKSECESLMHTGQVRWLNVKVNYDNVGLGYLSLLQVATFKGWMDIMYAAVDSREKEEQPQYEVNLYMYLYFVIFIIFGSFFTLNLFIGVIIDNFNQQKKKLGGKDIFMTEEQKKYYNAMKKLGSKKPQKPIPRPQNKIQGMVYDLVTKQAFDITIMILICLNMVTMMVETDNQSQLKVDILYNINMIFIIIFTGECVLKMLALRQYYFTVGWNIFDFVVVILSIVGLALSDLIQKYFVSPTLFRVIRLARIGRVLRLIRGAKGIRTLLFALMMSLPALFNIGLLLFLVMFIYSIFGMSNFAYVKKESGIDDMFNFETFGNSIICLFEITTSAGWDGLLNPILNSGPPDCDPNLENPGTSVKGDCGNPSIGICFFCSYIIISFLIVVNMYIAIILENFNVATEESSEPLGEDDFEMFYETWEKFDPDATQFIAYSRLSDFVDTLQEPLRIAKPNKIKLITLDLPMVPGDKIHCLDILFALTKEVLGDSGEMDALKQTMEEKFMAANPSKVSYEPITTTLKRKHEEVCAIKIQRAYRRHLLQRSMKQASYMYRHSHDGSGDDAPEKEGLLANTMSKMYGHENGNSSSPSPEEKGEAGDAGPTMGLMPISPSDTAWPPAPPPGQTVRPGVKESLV

Structure (SMILES)	inhibition ratio (NaV1.4) [%]	sensitivity of channel to compound (PAC)	inhibition ratio (CaV2.2) [%]	sensitivity of channel to compound (KV7.1)	sensitivity of channel to compound (ASIC3)	effect on pH 5.5-evoked mOtop3 currents (mouse Otop3 (mOtop3))	sensitivity of channel to compound (NaV1.2)	sensitivity of channel to compound (NaV1.4)	sensitivity of channel to compound (CaV2.2)	inhibition ratio (KV7.1) [%]
Cc1ccc(C(=O)Nc2ccc3ccccc3c2)o1 [MFaN, 5-methyl-N-2-naphthyl-2-furamide]	7.0	completely resistant	7.9	completely resistant	completely resistant	did not affect	completely resistant			
Cc1cc(NC(=O)c2ccc(Br)o2)ccc1NC(=O)c1ccco1 [B2FAMP, 5-Bromo-N-[4-(2-furoylamino)-3-methylphenyl]-2-furamide]		completely resistant		completely resistant	completely resistant	did not affect	completely resistant	completely resistant	completely resistant	
CC(C)c1noc2ncc(C(=O)c3ccccc3O)cc12 [HIMOP, (2-hydroxyphenyl)-(3-propan-2-yl-5-isoxazolo[5,4-b]pyridinyl)methanone]		completely resistant			completely resistant	did not affect	completely resistant	completely resistant	completely resistant	16.4
